Experimental data as given in ChEMBL document CHEMBL5331142, “Novel 1,4-Dihydropyridines as Specific Binders and Activators of SIRT3 Impair Cell Viability and Clonogenicity and Downregulate Hypoxia-Induced Targets in Cancer Cells” (J Med Chem, 2023).
Activity calls are given as the source filed them. No cut-off for these calls is given here.

How the values were obtained:
[1] = tested on: HaCaT; test: Cytotoxicity against human HaCaT cells assessed as reduction in cell viability at 5 to 25 uM incubated for 24 to 48 hrs by trypan blue exclusion assay; format: toxicity, cell-based; settings: dose lower 5 µM, time lower 24 hrs, dose upper 25 µM, time upper 48 hrs
Procedure, shortened: (§1)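 HaCaT keratinocytes in DMEM with 10% FBS, treated at 5, 10 and 25 μM for 24 and 48 h. Viability and death scored by trypan blue hemocytometer counting. Three independent experiments.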

[2] = tested on: MDA-MB-231; test: Downregulation of SLUG gene expression in human MDA-MB-231 cells at 50 uM incubated for 48 hrs by qRT-PCR analysis; format: functional, cell-based
Procedure, shortened: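 MDA-MB-231 cells treated with 50 μM compound for 48 h under normoxia, DMSO vehicle control. qRT-PCR quantified by the 2(−ΔCt) method as fold of control, mean ± SEM. Three independent experiments.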

[3] = molecular target: T1, NAD-dependent protein deacetylase sirtuin-3, mitochondrial (Homo sapiens) (UniProt Q9NTG7); test: Activation of human SIRT3 overexpressing in human MDA-MB-231 cells assessed as increase in acK122-MnSOD deacetylation level at 10 uM incubated for 4 hrs by Western blot analysis assay; format: cell-based; settings: filed as activator
T1 sequence (whole entry): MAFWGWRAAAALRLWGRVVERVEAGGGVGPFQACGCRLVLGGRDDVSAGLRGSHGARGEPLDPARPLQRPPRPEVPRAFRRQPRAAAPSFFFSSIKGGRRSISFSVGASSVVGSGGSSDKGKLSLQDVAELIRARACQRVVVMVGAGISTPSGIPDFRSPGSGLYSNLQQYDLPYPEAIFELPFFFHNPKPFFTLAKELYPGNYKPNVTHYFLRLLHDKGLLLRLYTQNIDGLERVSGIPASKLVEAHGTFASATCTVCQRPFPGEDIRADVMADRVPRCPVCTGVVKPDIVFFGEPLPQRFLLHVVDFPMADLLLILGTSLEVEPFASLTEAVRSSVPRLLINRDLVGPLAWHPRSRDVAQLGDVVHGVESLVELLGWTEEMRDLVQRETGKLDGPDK
Procedure, shortened: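 MDA-MB-231 cells treated 4 h at 10 μM, lysed, and immunoblotted for acK122-MnSOD and total MnSOD. Densitometric ratio.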

[4] = tested on: CAL-62; test: Inhibition of clonogenicity in human CAL-62 cells incubated for 48 hrs under hypoxia condition by crystal violet staining based assay; format: functional, cell-based; settings: CAL-62, 48 h
Procedure, shortened: (§2)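 Dose range 1–50 μM for 48 h under CoCl2 (200 μM) hypoxia. 500 surviving cells replated and grown about 7 days (CAL-62) or 10 days (MDA-MB-231). Crystal violet colony counts used to derive IC50/EC50. Three independent experiments.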

[5] = molecular target: T1, NAD-dependent protein deacetylase sirtuin-3, mitochondrial (Homo sapiens); test: Activation of human SIRT3 overexpressing in human CAL-62 cells assessed as increase in acK122-MnSOD deacetylation level at 50 uM incubated for 4 hrs by Western blot analysis assay; format: cell-based; settings: filed as activator
Procedure, shortened: (§3)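 CAL-62 or MDA-MB-231 cells treated 4 h at 50 μM. Lysed in Tris/NaCl/EDTA/Triton buffer with protease and phosphatase inhibitors. 15 or 50 μg protein resolved by SDS-PAGE, immunoblotted for acK68- or acK122-MnSOD and total MnSOD, ECL detection. Densitometric acetyl/total ratio. SIRT3 inhibitor 3-TYP (1 μM) used as control.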

[6] = molecular target: T1, NAD-dependent protein deacetylase sirtuin-3, mitochondrial (Homo sapiens); test: Activation of human SIRT3 overexpressing in human CAL-62 cells assessed as increase in acK68-MnSOD deacetylation level at 50 uM incubated for 4 hrs by Western blot analysis assay; format: cell-based; settings: filed as activator; procedure, shortened: as §3
[7] = tested on: CAL-62; test: Downregulation of HIF1alpha expression in human CAL-62 cells at 50 uM incubated for 48 hrs under hypoxia condition by Western blot analysis; format: functional, cell-based
Procedure, shortened: (§4)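 CAL-62 or MDA-MB-231 cells made hypoxic with 200 μM CoCl2 for 24 h, then treated with 50 μM compound for 48 h with CoCl2 retained. Lysates (15 or 50 μg protein) immunoblotted for HIF-1α, EPAS-1 or CA-IX with ACTB, ECL detection. 3-TYP (1 μM) as control.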

[8] = tested on: HaCaT; test: Cytotoxicity against human HaCaT cells assessed as reduction in cell viability at 10 to 25 uM incubated for 48 hrs by trypan blue exclusion assay; format: toxicity, cell-based; settings: dose 10-25 µM; procedure, shortened: as §1
[9] = tested on: MDA-MB-231; test: Inhibition of cell migration in human MDA-MB-231 cells at 50 uM incubated for 48 hrs by scratch assay; format: functional
Procedure, shortened: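 Confluent MDA-MB-231 monolayer shifted to serum-depleted medium and scratched with a pipette tip. Treated with 50 μM compound for 48 h, DMSO as control. Migration imaged by phase contrast at two time points and quantified. Mean ± SEM of three independent experiments.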

[10] = tested on: MDA-MB-231; test: Downregulation of CA-IX expression in human MDA-MB-231 cells at 50 uM incubated for 48 hrs under hypoxia condition by Western blot analysis; format: functional, cell-based; procedure, shortened: as §4
[11] = tested on: MDA-MB-231; test: Inhibition of clonogenicity in human MDA-MB-231 cells incubated for 48 hrs under hypoxia condition by crystal violet staining based assay; format: functional, cell-based; settings: MDA-MB-231, 48 h; procedure, shortened: as §2
[12] = molecular target: T2, NAD-dependent protein deacetylase sirtuin-3, mitochondrial (Homo sapiens, UniProt Q9NTG7); test: Binding affinity to N-terminal his-tagged human SIRT3 (114 to 380 residues) assessed as dissociation constant by SPR analysis
T2 sequence (Q9NTG7 whole entry): T1 sequence (whole entry)
Procedure, shortened: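 SPR with SIRT3 amine-coupled to the chip (sodium acetate pH 4.0; 1500–4000 RU). Analytes diluted to 200 μM in HBSP (20 mM Hepes, 150 mM NaCl, 0.005% P20; 2% DMSO), injected at 5, 10, 20, 40, 80 μM at 30 μL/min. Dissociation after 180 s. Reference chip lacked ligand. Apparent KD by Scatchard analysis. Run twice.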

Row | Activity [3] | IC50 [4] [µM] | Activity [5] | Activity [6] | IC50 [11] [µM] | Kd [12] [µM] | SMILES | Activity [1] | Activity [2] | Activity [7] | Activity [8] | inhibition at 50 µM [9] [%] | Activity [10]
1 | – | – | – | – | – | – | CCOC(=O)C1=CN(C(=O)c2ccc(OC)c(OC)c2)C=C(C(=O)OCC)C1c1ccccc1 | Non-Toxic | – | – | – | – | –
2 | Active | 5.43 | Active | Active | 3.19 | 79 | CCOC(=O)C1=CN(C(=O)c2cc(OC)cc(OC)c2)C=C(C(=O)OCC)C1c1ccccc1 | – | inactive | Active | Non-Toxic | > 75 | Active
